# From PubChem
# Statin myotox sup: protects C2C12 myotubes from simvastatin toxicity; rescue of ATP level, % at 7.49 µM; AID 602340; actives 0.78% (n = 330,000); ATP luminescence, 48 h; scaled: DMSO 0, geranylgeraniol control 100;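 active = mean ATP rescue above about 67%, or every replicate alone reaching that limit, limit read from the data, passing the limit was not always enough; inconclusive = no clear call, values can overlap the other calls; inactive = mean under the limit and some replicate under it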;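 also: myotubes were challenged with 10 µM simvastatin during compound exposure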
# Cneo AK release: Cryptococcus neoformans lysis via adenylate kinase release; C. neoformans lysis, adenylate kinase release luminescence, 4 h; normalised: neutral wells 0, clomiphene wells 100; lysis activity, % at 15 µM; actives 0.2% (n = 360,000); AID 651654;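 active = mean lysis activity across replicates of at least 80%, whatever share of replicates individually reach that level; inactive = mean lysis activity below 80%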
#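 Material – log-phase Cryptococcus neoformans yeast cells · Input – 5 × 10^6 yeast cells/mL · Medium – fresh YPD growth medium · Doses – single compound concentration per well · Timing – static 4 h at 37 °C with compound, 1 h detection · Detection – adenylate kinase release luminescence · Read-out – signal increase indicating cell lysis · Control set – Clomiphene as positive lysis control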
# XiGFP reactiv: activators of X-chromosome reactivation in mouse fibroblasts; XiGFP mouse fibroblasts, % GFP-positive cells imaging, 3 d; cells co-treated with 5-aza-dC sensitizer; scaled so ellipticine positive control = 100%; activation, % at 7.58 µM; actives 0.055% (n = 360,000); AID 743238;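 active = mean normalized replicate activation at least 10% and every replicate at or above 10%; inconclusive = only one of the two criteria met; inactive = mean below 10% and not all replicates reach 10%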;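 also: 0% = median of on-plate neutral control wells and 100% = ellipticine 6 µM median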
#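 System: 68-5-11 XiGFP fibroblast line | Buffer or medium: DMEM containing 5-aza-dC | Compound: Single point | Times: Compounds 3 days, fix/stain 15 min at room temperature | Benchmarks: Positive control ellipticine, 6 µM final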
# DENV2 CPE: inhibitors of DENV2 cytopathic effect; DENV2-infected cells, cytopathic effect rescue, plate reader; CPE inhibition, % at 9.99 µM; actives 1.7% (n = 350,000); AID 651640; in the data active = CPE inhibition above about 20%, passing the limit was not always enough; inconclusive = no clear call, values can overlap the other calls; tested in BHK-21 cells;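 also: 0% = median of neutral control wells and 100% = median of positive control wells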
# * hit, by the source's call; ? = inconclusive; nt = not tested or not shown; ! = repeats disagree. Shown are actives, neighbours in structure and some others; about 2.1% of the full set was active somewhere.
SMILES,Statin myotox sup,Cneo AK release,XiGFP reactiv,DENV2 CPE
O=C(C[C@H]1CC[C@@H](NS(=O)(=O)c2ccc(F)cc2)[C@@H](CO)O1)NCCc1ccncc1,-5,-3,0,-1
CC(C)NC(=O)N(C)C[C@H]1Oc2ccc(NS(=O)(=O)c3ccccc3)cc2CC(=O)N([C@H](C)CO)C[C@@H]1C,11,-3,0,?
CCCNC(=O)[C@@H]1[C@@H](CO)[C@@H]2Cn3c(ccc(C4=CCCC4)c3=O)[C@H]1N2C(C)=O,-11,0,0,-6
O=C(O)C[C@H]1CC[C@@H](NC(=O)c2ccncc2)[C@@H](CO)O1,1,8,0,18
COc1cccc(C(=O)Nc2ccc3c(c2)OC[C@H](C)NC[C@H](C)[C@@H](OC)CN(C)C3=O)c1,nt,nt,0,25*
Cc1noc(C)c1S(=O)(=O)Nc1ccc2c(c1)C(=O)N([C@H](C)CO)C[C@H](C)[C@@H](CN(C)C(=O)NC(C)C)OCCCC[C@H](C)O2,nt,-7,0,24*
COc1ccc(S(=O)(=O)Nc2ccccc2C(=O)NC(C)(C)C)cc1OC,123*,0,nt,nt
COc1ccccc1CN1CC(C(=O)NCc2nccn2C)CCC1=O (stereo not given),-10,-1,0,31*
Cc1ccc(C(=O)NCc2ccccn2)cc1NC1=NC2CS(=O)(=O)CC2S1 (stereo not given),13,1,22*,-7
C[C@@H]1CN([C@H](C)CO)C(=O)c2cc(C3=CCCCC3)cnc2O[C@H]1CN(C)C(=O)c1ccncc1,-6,1,0,0
c1ccc(-n2cnnc2SCc2cn3cccnc3n2)cc1,86*,8,nt,nt
Cn1cnc(S(=O)(=O)N2C[C@@H](O)COC[C@H]3O[C@H](CC(=O)NC4CCCC4)CC[C@@H]32)c1,-5,-3,0,6
O=C(C[C@@H]1C=C[C@@H](NC(=O)C2CCOCC2)[C@H](CO)O1)NCc1ccccc1Cl,nt,nt,0,6
COc1ccc(NC(=O)Nc2cccc3c2O[C@@H](CN(C)S(C)(=O)=O)[C@@H](C)CN([C@@H](C)CO)C3=O)cc1,nt,-12,0,5
C[C@H](CO)N1C[C@H](C)[C@@H](CN(C)CC2CC2)Oc2c(NC(=O)CCCCCC(=O)Nc3ccccc3N)cccc2C1=O,nt,nt,0,nt
CCC(=O)N1CC[C@@H]2[C@H]1c1cc(C#Cc3cccc(F)c3)ccc1N(C)[C@H]2CO,8,14,0,127*
CN1CCN(C2CCN(c3ccc(Nc4nnc(Cl)c(Nc5ccccc5S(C)(=O)=O)n4)c(OC(CF)CF)c3)CC2)CC1,-15,4,1,37*
CCCN1C[C@H](C)[C@@H](OC)CN(C)C(=O)c2cc(NC(=O)c3ccccc3)ccc2OC[C@H]1C,5,-1,0,-5
C[C@H]1CN([C@@H](C)CO)C(=O)c2cc(NC(=O)Nc3cccc4ccccc34)ccc2O[C@@H]1CN(C)Cc1ccc(C(=O)Nc2ccccc2N)cc1,?,-2,0,1
CCNC(=O)C[C@H]1CC[C@H]2[C@@H](COC[C@H](O)CN2Cc2ccc(Cl)c(Cl)c2)O1,25,-5,0,109*
O=C1C=C(NCc2ccccc2)C2(CCCCC2)O1,3,-2,nt,nt
CCCOc1ccc(C(=O)Nc2ccc(CN3CCOCC3)cc2)cc1,-6,-15,?,8
COc1ccc([N+](=O)[O-])cc1NC(=O)CCCOc1ccccc1,13,2,0,nt
CCCCN(CCCC)S(=O)(=O)c1ccc(NC(=O)CN2CCOCC2)cc1,130*,0,nt,-3
Cc1c(Cl)c(C(=O)N2CCCC2)nn1C,nt,nt,0,121*
SMILES,Statin myotox sup,Cneo AK release,XiGFP reactiv,DENV2 CPE
Cc1ccc(S(=O)(=O)Nc2ccc3c(c2)C(=O)N([C@H](C)CO)C[C@H](C)[C@@H](CN(C)Cc2ccc(C(=O)Nc4ccccc4N)cc2)O3)cc1,nt,nt,-1,20*
CCc1cnc(N2[C@@H](C#N)[C@@H](c3ccccc3C3=CCCC3)[C@@H]2CO)s1,nt,nt,0,20*
CNC[C@@H]1OCCCC[C@@H](C)Oc2ccc(N(C)C)cc2C(=O)N([C@@H](C)CO)C[C@H]1C,nt,nt,-1,nt
COC(=O)[C@H]1CN(C(=O)c2ccccc2)C(=O)N1,8,2,0,25*
CN1CCN(C(=O)C[C@@H]2CC[C@@H]3[C@H](COC[C@@H](O)CN3Cc3cccc(Cl)c3)O2)CC1,3,-3,0,31*!
Cc1noc(C)c1NC(=O)N[C@H]1C=C[C@@H](CC(=O)NCc2ccc(Cl)c(Cl)c2)O[C@@H]1CO,-1,4,0,0
CC(C)c1cn(CC[C@H]2CC[C@H](NC(=O)C3CCOCC3)[C@H](CO)O2)nn1,nt,nt,-1,-3
C[C@@H]1CN([C@H](C)CO)S(=O)(=O)c2ccc(C3=CCCC3)cc2O[C@@H]1CN(C)C(=O)CC1CC1,-13,1,-1,-8
COc1cccc(CNC(=O)[C@@H]2CCCN2C(=O)[C@H]2CCCCN2C(=O)c2ccc(Cl)cc2)c1,nt,nt,0,78*
CCCCC(=O)Nc1ccc(NC(=O)c2cc(OC)c(OC)c(OC)c2)cn1,82*,1,nt,nt
CCC(=O)N1C[C@H](C)[C@H](OC)CN(C)C(=O)c2cc(NC(=O)c3cnccn3)ccc2OC[C@H]1C,9,0,0,25*
CN(Cc1nccs1)C(=O)c1ccc(OC2CCN(Cc3ccccn3)CC2)cc1,-2,5,0,42*
CCCNC(=O)Nc1ccc2c(c1)OC[C@@H](C)N(Cc1ccncc1)C[C@@H](C)[C@@H](OC)CN(C)C2=O,-51,-3,0,-3
COc1ccc(S(=O)(=O)N(C)C[C@@H]2OCCCC[C@H](C)Oc3ccc(NC(=O)c4ccccc4)cc3C(=O)N([C@H](C)CO)C[C@@H]2C)cc1,nt,-4,0,44*
N#CCCN1CCN(Cn2c3ccccc3c3ccccc32)CC1,114*,1,nt,nt
CO[C@@H]1CN(C)C(=O)c2ccc(NS(C)(=O)=O)cc2OC[C@H](C)N(CC2CCCCC2)C[C@H]1C,2,-3,0,-4
O=C(c1cnccn1)N1CC[C@@H]2[C@@H](CO)Nc3ccc(-c4cccc(F)c4)cc3[C@@H]21,13,1,0,-5
COc1ccc(NC(=O)N(C)C[C@H]2OCc3ccccc3-c3c(n(C)c4ccccc34)C(=O)N([C@H](C)CO)C[C@@H]2C)cc1,nt,111*,2,-2
